Reference: ChEMBL document CHEMBL1145184, “Synthesis, X-ray crystal structure study, and cytostatic and antiviral evaluation of the novel cycloalkyl-N-aryl-hydroxamic acids” (J Med Chem, 2005)
Values after ≈ are worked out from the molar mass of the structure shown.

Experiments:
MCF7 = experiment: Inhibitory concentration of the compound was determined against MCF-7 cell line; assay type: functional, cell-based; conditions: Homo sapiens
Cell line [1] = experiment: Minimum cytotoxic concentration that causes a microscopically detectable alteration of cell morphology; assay type: functional; conditions: Homo sapiens
Cytomegalovirus [2] = experiment: Effective concentration against AD-169 strain of CMV virus expressed in HEL cells; assay type: functional, organism-based; conditions: Human betaherpesvirus 5, HEL
How it was run: (§1)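 Human embryonic lung (HEL) cell cultures infected with cytomegalovirus at 100 plaque forming units. EC50 is the concentration that cuts plaque formation by 50%, given in µg/mL.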

MOLT-4 = experiment: Inhibitory concentration of the compound was determined against Molt 4/C8 cell line; assay type: functional, cell-based; conditions: Homo sapiens
CCRF-CEM [3] = experiment: Inhibitory concentration of the compound was determined againstCEM cell line; assay type: functional, cell-based; conditions: Homo sapiens
SW-620 = experiment: Inhibitory concentration of the compound was determined against SW6 20 cell line; assay type: functional, cell-based; conditions: Homo sapiens
HEp-2 = experiment: Inhibitory concentration of the compound was determined against Hep2 cell line; assay type: functional, cell-based; conditions: Homo sapiens
[4] = Inhibitory concentration of the compound was determined against W138 cell line; assay type: functional, cell-based, Homo sapiens
How it was run: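 Cytostatic test on human normal fibroblasts, run in the same panel as the malignant tumour lines L1210, Molt4/C8, CEM, SW620, Hep2, MiaPaCa2, MCF7 and HeLa. The value is reported as an IC50.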

L1210 [5] = experiment: Inhibitory concentration of the compound was determined against L1210 cell line; assay type: functional, cell-based; conditions: Mus musculus
HeLa [6] = experiment: Inhibitory concentration of the compound was determined against HeLa cell line; assay type: functional, cell-based; conditions: Homo sapiens
Cytomegalovirus [7] = experiment: Effective concentration against Davis strain of CMV virus expressed in HEL cells; assay type: functional, organism-based; conditions: Human betaherpesvirus 5, HEL; how it was run: as §1
MIA PaCa-2 = experiment: Inhibitory concentration of the compound was determined against MiaPaCa2 cell line; assay type: functional, cell-based; conditions: Homo sapiens
Cell line [8] = experiment: Cytotoxic concentration required to reduce cell growth by 50%; assay type: functional; conditions: Homo sapiens
How it was run: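 Growth of HEL cells was measured. CC50 is the concentration that reduces cell growth by 50%, given in µg/mL.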

HeLa [9] = experiment: Inhibitory concentration of the compound was determined againstHeLa cell line; assay type: functional, cell-based; conditions: Homo sapiens
CCRF-CEM [10] = experiment: Inhibitory concentration was determined against CEM cell line; assay type: functional, cell-based; conditions: Homo sapiens
CCRF-CEM [11] = experiment: Inhibitory concentration ofthecompound was determined against CEM cell line; assay type: functional, cell-based; conditions: Homo sapiens
L1210 [12] = experiment: Inhibitory concentration against L1210 cell line; assay type: functional, cell-based; conditions: Mus musculus

| Structure (SMILES) | IC50 (MCF7) [µM] | MCC (Cell line [1]) [µg/mL] | EC50 (Cytomegalovirus [2]) [µg/mL] | IC50 (MOLT-4) [µM] | IC50 (CCRF-CEM [3]) [µM] | IC50 (SW-620) [µM] | IC50 (HEp-2) [µM] | IC50 [4] [µM] | IC50 (L1210 [5]) [µM] | IC50 (HeLa [6]) [µM] | EC50 (Cytomegalovirus [7]) [µg/mL] | IC50 (MIA PaCa-2) [µM] | CC50 (Cell line [8]) [µg/mL] | IC50 (HeLa [9]) [µM] | IC50 (CCRF-CEM [10]) [µM] | IC50 (CCRF-CEM [11]) [µM] | IC50 (L1210 [12]) [µM] |
| --- | --- | --- | --- | --- | --- | --- | --- | --- | --- | --- | --- | --- | --- | --- | --- | --- | --- |
| O=C(CC1CCCCC1)N(O)c1ccccc1 | > 100 | 100 | 8 (≈ 34.3 µM) | 41 | 40 | 20 | > 100 | 70 | 27 | 30 | 8 (≈ 34.3 µM) | 40 | > 200 | – | – | – | – |
| O=C(N(O)c1ccc(Cl)cc1)C12CC3CC(CC(C3)C1)C2 | > 100 | 100 | 13 (≈ 42.5 µM) | ≥ 500 | > 500 | > 100 | > 100 | > 100 | 290 | > 100 | 7 (≈ 22.9 µM) | > 100 | > 50 | – | – | – | – |
| O=C(CCC1CCCC1)N(O)c1ccc(Cl)cc1 | 10 | 100 | 10 (≈ 37.3 µM) | 28 | – | 10 | 20 | 10 | 38 | – | 8 (≈ 29.9 µM) | 7 | 20 (≈ 74.7 µM) | 30 | 37 | – | – |
| O=C(C1CCCCC1)N(O)c1ccc(Cl)cc1 | 80 | ≥ 20 | 7.3 (≈ 28.8 µM) | 19 | – | 10 | 40 | 100 | 16 | – | 8.9 (≈ 35.1 µM) | 20 | 28 (≈ 110 µM) | 30 | – | 17 | – |
| O=C(CC1CCCCC1)N(O)c1ccc(Cl)cc1 | 10 | 50 | 7.3 (≈ 27.3 µM) | 33 | 16 | 9 | 9 | 50 | 26 | – | 6.2 (≈ 23.2 µM) | 8 | 129 (≈ 482 µM) | 30 | – | – | – |
| O=C(CCC1CCCCC1)N(O)c1ccc(Cl)cc1 | 20 | ≥ 4 | 1.5 (≈ 5.32 µM) | 24 | 36 | 20 | 30 | 30 | 21 | – | 0.8 (≈ 2.84 µM) | 10 | 4.7 (≈ 16.7 µM) | 30 | – | – | – |
| O=C(C1CC1)N(O)c1ccc(Cl)cc1 | > 100 | 100 | > 20 | 24 | 25 | 60 | > 100 | > 100 | – | – | > 20 | > 100 | 37 (≈ 175 µM) | > 80 | – | – | 22 |
| Nc1ccn(C[C@@H](CO)OCP(=O)(O)O)c(=O)n1.O.O [CIDOFOVIR] | – | ≥ 400 | 0.18 | – | – | – | – | – | – | – | 0.29 | – | 24 | – | – | – | – |
| Nc1nc2c(ncn2COC(CO)CO)c(=O)[nH]1 [GANCICLOVIR] | – | ≥ 400 | 0.37 (≈ 1.45 µM) | – | – | – | – | – | – | – | 0.37 (≈ 1.45 µM) | – | – | – | – | – | – |
